Laboratory results taken from ChEMBL document CHEMBL1122581, “Antiviral activity of C-5 substituted tubercidin analogues” (1984).
In brackets after ≈: the same amount, converted by molar mass.

Key:
Assay type in all cases: functional
[1] = tested on: Vesicular stomatitis virus; assay: Concentration required to reduce vesicular stomatitis virus induced cytopathogenicity by 50% in primary rabbit kidney cell cultures.
[2] = species: Oryctolagus cuniculus; assay: Concentration required to cause a microscopically detectable alteration in cell morphology in primary rabbit kidney cell cultures.; settings: read-out: Min cytotoxic concentration
In short: (§1)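 Uninfected cell monolayers were run in parallel with the antiviral assays and exposed to compound for the same period as the infected cultures. The end point was the lowest concentration giving a microscopically detectable disruption of normal cell morphology.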

[3] = tested on: Human alphaherpesvirus 2; assay: Concentration required to reduce HSV-2 (G) induced cytopathogenicity by 50% in primary rabbit kidney cell cultures.
[4] = tested on: HeLa; assay: Concentration required to cause a microscopically detectable alteration in cell morphology in HeLa cell cultures.; settings: Homo sapiens, read-out: Min cytotoxic concentration; in short: as §1
[5] = tested on: Coxsackievirus B4; assay: Concentration required to reduce coxsackie virus B4 induced cytopathogenicity by 50% in vero cell cultures.; settings: Enterovirus B
[6] = tested on: Mammalian orthoreovirus 1; assay: Concentration required to reduce reovirus type 1 induced cytopathogenicity by 50% in vero cell cultures.
[7] = tested on: Poliovirus 1; assay: Concentration required to reduce polio virus type 1 induced cytopathogenicity by 50% in HeLa cell cultures.; settings: Enterovirus C
[8] = tested on: Vero; assay: Concentration required to cause a microscopically detectable alteration in cell morphology in vero cell cultures.; settings: Chlorocebus sabaeus, read-out: Min cytotoxic concentration; in short: as §1
[9] = tested on: Human respirovirus 3; assay: Concentration required to reduce parainfluenza virus type 3 induced cytopathogenicity by 50% in vero cell cultures.
[10] = tested on: Human alphaherpesvirus 1; assay: Concentration required to reduce HSV-1 (KOS) induced cytopathogenicity by 50% in primary rabbit kidney cell cultures.
[11] = tested on: Coxsackievirus B4; assay: Concentration required to reduce coxsackie virus 4 induced cytopathogenicity by 50% in HeLa cell cultures.; settings: Enterovirus B
[12] = tested on: Vesicular stomatitis virus; assay: Concentration required to reduce vesicular stomatitis virus induced cytopathogenicity by 50% in HeLa cell cultures.
[13] = tested on: L1210; assay: Dose required to inhibit proliferation of L-1210 Cells by 50%; settings: Mus musculus, read-out: ID50 (the source's name)
In short: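 Inhibition of proliferation of murine leukemia L-1210 cells in exponential growth phase. ID50 is the dose inhibiting cell proliferation by 50%, given plus or minus standard deviation.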

[14] = tested on: Sindbis virus; assay: Concentration required to reduce sindbis virus induced cytopathogenicity by 50% in vero cell cultures.
[15] = tested on: Mammalian orthoreovirus 1; assay: Compound was tested for the concentration required to reduce reovirus type 1 induced cytopathogenicity by 50% in Vero cell cultures
[16] = tested on: HeLa; assay: Compound was tested for the concentration required to cause a microscopically detectable alteration in normal cell morphology in HeLa cell cultures; settings: Homo sapiens, read-out: Min cytotoxic concentration; in short: as §1
[17] = species: Oryctolagus cuniculus; assay: Compound was tested for the concentration required to cause a microscopically detectable alteration in normal cell morphology in primary rabbit kidney cell cultures; settings: read-out: Min cytotoxic concentration; in short: as §1
[18] = tested on: Human alphaherpesvirus 1; assay: Compound was tested for the concentration required to reduce HSV-1 (KOS) induced cytopathogenicity by 50% in primary rabbit kidney cell cultures
[19] = tested on: Coxsackievirus B4; assay: Compound was tested for the concentration required to reduce coxsackie virus B4 induced cytopathogenicity by 50% in Vero cell cultures; settings: Enterovirus B
[20] = tested on: Sindbis virus; assay: Compound was tested for the concentration required to reduce sindbis virus induced cytopathogenicity by 50% in Vero cell cultures
[21] = tested on: Vero; assay: Compound was tested for the concentration required to cause a microscopically detectable alteration in normal cell morphology in Vero cell cultures; settings: Chlorocebus sabaeus, read-out: Min cytotoxic concentration; in short: as §1
[22] = tested on: Coxsackievirus B4; assay: Compound was tested for the concentration required to reduce coxsackie virus B4 induced cytopathogenicity by 50% in HeLa cell cultures; settings: Enterovirus B
[23] = tested on: Human respirovirus 3; assay: Compound was tested for the concentration required to reduce parainfluenza virus type 3 induced cytopathogenicity by 50% in Vero cell cultures
[24] = tested on: Vesicular stomatitis virus; assay: Compound was tested for the concentration required to reduce vesicular stomatitis virus induced cytopathogenicity by 50% in primary rabbit kidney cell cultures
[25] = tested on: Vesicular stomatitis virus; assay: Compound was tested for the concentration required to reduce vesicular stomatitis virus induced cytopathogenicity by 50% in HeLa cell cultures
[26] = tested on: Human alphaherpesvirus 2; assay: Compound was tested for the concentration required to reduce HSV-2 (G) induced cytopathogenicity by 50% in primary rabbit kidney cell cultures

SMILES | MIC [1] [µg/mL] | MCC [2] [µg/mL] | MIC [3] [µg/mL] | MCC [4] [µg/mL] | MIC [5] [µg/mL] | MIC [6] [µg/mL] | MIC [7] [µg/mL] | MCC [8] [µg/mL] | MIC [9] [µg/mL] | MIC [10] [µg/mL] | MIC [11] [µg/mL] | MIC [12] [µg/mL] | IC50 [13] [µg/mL] | MIC [14] [µg/mL] | further results
CCCCc1cn(C2O[C@H](CO)[C@@H](O)[C@H]2O)c2ncnc(N)c12 (some centres not stated) | > 40 | 40 | > 40 | > 40 | > 40 | > 40 | > 40 | > 100 | 20 (≈ 62 µM) | > 40 | > 40 | > 40 | 81.6 (≈ 253 µM) | > 40 | 
Nc1ncnc2c1c(CCCO)cn2C1O[C@H](CO)[C@@H](O)[C@H]1O (some centres not stated) | 7 (≈ 21.6 µM) | > 40 | > 10 | 40 | 7 (≈ 21.6 µM) | 2 (≈ 6.17 µM) | 7 (≈ 21.6 µM) | 40 | 2 (≈ 6.17 µM) | 7 (≈ 21.6 µM) | 7 (≈ 21.6 µM) | 2 (≈ 6.17 µM) | 1.28 (≈ 3.95 µM) | > 10 | 
CC(O)c1cn(C2O[C@H](CO)[C@@H](O)[C@H]2O)c2ncnc(N)c12 (some centres not stated) | 0.4 (≈ 1.29 µM) | 10 | 7 (≈ 22.6 µM) | 40 | 2 (≈ 6.45 µM) | 0.4 (≈ 1.29 µM) | 0.2 (≈ 0.645 µM) | 40 | 0.7 (≈ 2.26 µM) | 2 (≈ 6.45 µM) | 0.7 (≈ 2.26 µM) | 0.2 (≈ 0.645 µM) | 0.111 (≈ 0.358 µM) | 7 (≈ 22.6 µM) | 
Nc1ncnc2c1c(Cl)cn2[C@@H]1O[C@H](CO)[C@@H](O)[C@H]1O | > 1 | 4 | > 1 | 4 | > 1 | 0.7 (≈ 2.33 µM) | 1 (≈ 3.33 µM) | 4 | > 1 | > 1 | > 0.4 | > 1 | 0.014 (≈ 0.0466 µM) | > 1 | 
Nc1ncnc2c1ccn2[C@@H]1O[C@H](CO)[C@@H](O)[C@H]1O [TUBERCIDIN] | 0.007 (≈ 0.0263 µM) | 0.4 | 0.2 (≈ 0.751 µM) | 0.4 | 0.2 (≈ 0.751 µM) | 0.07 (≈ 0.263 µM) | 0.007 (≈ 0.0263 µM) | 0.4 | 0.07 (≈ 0.263 µM) | 0.07 (≈ 0.263 µM) | 0.2 (≈ 0.751 µM) | 0.007 (≈ 0.0263 µM) | 0.04 (≈ 0.15 µM) | 0.2 (≈ 0.751 µM) | 
COC(C)c1cn(C2O[C@H](CO)[C@@H](O)[C@H]2O)c2ncnc(N)c12 (some centres not stated) | > 40 | 100 | > 40 | 10 | 2 (≈ 6.17 µM) | > 1 | 0.7 (≈ 2.16 µM) | 100 | 2 (≈ 6.17 µM) | 20 (≈ 61.7 µM) | 0.7 (≈ 2.16 µM) | > 10 | 0.404 (≈ 1.25 µM) | > 40 | 
NC(=O)c1ncn([C@@H]2O[C@H](CO)[C@@H](O)[C@H]2O)n1 [RIBAVIRIN] | 70 (≈ 287 µM) | > 400 | > 400 | > 400 | > 400 | 20 (≈ 81.9 µM) | 7 (≈ 28.7 µM) | > 400 | 20 (≈ 81.9 µM) | > 400 | 20 (≈ 81.9 µM) | 4 (≈ 16.4 µM) | 3.18 (≈ 13 µM) | 150 (≈ 614 µM) | 
Nc1ncnc2c1c(I)cn2[C@@H]1O[C@H](CO)[C@@H](O)[C@H]1O [IODOTUBERCIDIN] | > 0.4 | 1 | > 1 | 1 | > 0.4 | > 0.4 | > 0.4 | 1 | > 0.4 | 0.02 (≈ 0.051 µM) | > 0.4 | > 0.4 | 1.25 (≈ 3.19 µM) | > 0.4 | 
C/C=C/Cc1cn(C2O[C@H](CO)[C@@H](O)[C@H]2O)c2ncnc(N)c12 (some centres not stated) | > 40 | 200 | 150 (≈ 468 µM) | 1 | 2 (≈ 6.24 µM) | 2 (≈ 6.24 µM) | 0.2 (≈ 0.624 µM) | 100 | > 1 | 20 (≈ 62.4 µM) | 0.2 (≈ 0.624 µM) | 0.07 (≈ 0.219 µM) | 0.63 (≈ 1.97 µM) | > 40 | 
N#C/C=C/c1cn(C2O[C@H](CO)[C@@H](O)[C@H]2O)c2ncnc(N)c12 (some centres not stated) | 20 (≈ 63 µM) | 100 | 20 (≈ 63 µM) | 4 | > 10 | 20 (≈ 63 µM) | 4 (≈ 12.6 µM) | 100 | 7 (≈ 22.1 µM) | 2 (≈ 6.3 µM) | 1 (≈ 3.15 µM) | 0.4 (≈ 1.26 µM) | 1.36 (≈ 4.29 µM) | > 40 | 
NC(=O)c1cn([C@@H]2O[C@H](CO)[C@@H](O)[C@H]2O)c2ncnc(N)c12 [SANGIVAMYCIN] | 0.02 (≈ 0.0647 µM) | > 10 | 0.07 (≈ 0.226 µM) | 0.4 | 0.02 (≈ 0.0647 µM) | > 0.1 | 0.07 (≈ 0.226 µM) | 0.4 | 0.02 (≈ 0.0647 µM) | 0.07 (≈ 0.226 µM) | > 0.04 | 0.04 (≈ 0.129 µM) | 0.019 (≈ 0.0614 µM) | 0.2 (≈ 0.647 µM) | 
Nc1ncnc2c1c(Br)cn2[C@@H]1O[C@H](CO)[C@@H](O)[C@H]1O | > 1 | 1 | > 1 | 1 | > 0.4 | > 0.4 | > 0.4 | 0.4 | > 0.4 | > 1 | > 0.4 | > 0.4 | 0.587 (≈ 1.7 µM) | > 0.4 | 
Nc1ncnc2c1ncn2C[C@@H](O)CO |  |  |  |  |  |  | > 400 |  |  |  |  |  | 170 (≈ 813 µM) |  | MIC [15]: 70 µg/mL (≈ 335 µM); MCC [16]: > 400 µg/mL; MCC [17]: ≥ 400 µg/mL; MIC [18]: > 400 µg/mL; MIC [19]: 400 µg/mL (≈ 1910 µM); MIC [20]: > 400 µg/mL; MCC [21]: > 400 µg/mL; MIC [22]: > 400 µg/mL; MIC [23]: 20 µg/mL (≈ 95.6 µM); MIC [24]: 10 µg/mL (≈ 47.8 µM); MIC [25]: 10 µg/mL (≈ 47.8 µM); MIC [26]: > 400 µg/mL
